Experimental data from ChEMBL document CHEMBL3045616, “Synthetic pyrazole derivatives as growth inhibitors of some phytopathogenic fungi” (J Agric Food Chem, 2007).

Key:
[1] = In vitro inhibition of basal rate of photosynthetic electron transport (Hill reaction) in active intact chloroplast thylakoid membrane of Spinacia oleracea (spinach) leaves assessed as inhibition of light-driven ferricyanide reduction at 5 uM measured at 24 degC at 30 s intervals for 10 min (reference value: 100 +/-3.1%)
Globisporangium ultimum [2] = test: Antifungal activity against logarithmic phase of Pythium ultimum ATCC 58812 assessed as growth inhibition at 10 ug/ml measured at 5 days post-drug treatment; format: functional; settings: ATCC 58812, 120 h, read-out: GI
Method in brief: (§1)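 Log-phase mycelium (from 10 mm stationary-phase disks grown on cellophane over PDA, pH 5.6, 26 ± 1 °C) moved to PDA with compound added from DMSO stock at 45 °C. Final concentrations were 10, 50 or 100 µg mL^-1, with 0.1% DMSO in test and control media. Colony diameter was read daily for 5 days, in triplicate, as % of untreated control.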

Globisporangium ultimum [3] = test: Antifungal activity against logarithmic phase of Pythium ultimum Trow ATCC 58812 assessed as growth inhibition measured at 5 days post-drug treatment; format: functional, organism-based; settings: ATCC 58812, 120 h
Method in brief: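 Log-phase mycelium grown on cellophane over PDA (pH 5.6, 26 ± 1 °C) moved to PDA containing compound at 10, 50 and 100 µg mL^-1 final, with 0.1% DMSO in test and control media. Colony diameter was measured daily for 5 days, in triplicate, relative to untreated controls. IC50 came from curves of activity (%) versus log inhibitor concentration.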

Pyricularia grisea [4] = test: microbe, parasite or virus in culture; format: functional; settings: ATCC 64413, 120 h, read-out: GI
[5] = Ratio of IC50 for photosynthetic electron transport in active intact chloroplast thylakoid membrane of Spinacea oleracea L. leaves to IC50 for Pythium ultimum ATCC 58812
Botrytis cinerea [6] = test: Antifungal activity against logarithmic phase of Botryotinia fuckeliana ATCC 48339 assessed as growth inhibition at 100 ug/ml measured at 5 days post-drug treatment; format: functional; settings: ATCC 48339, 120 h, read-out: GI; method in brief: as §1
Botrytis cinerea [7] = test: Antifungal activity against logarithmic phase of Botryotinia fuckeliana ATCC 48339 assessed as growth inhibition at 10 ug/ml measured at 5 days post-drug treatment; format: functional; settings: ATCC 48339, 120 h, read-out: GI; method in brief: as §1
Pyricularia grisea [8] = test: microbe, parasite or virus in culture; format: functional; settings: ATCC 64413, 120 h, read-out: GI; remark: listed apart in the source
Globisporangium ultimum [9] = test: Antifungal activity against logarithmic phase of Pythium ultimum ATCC 58812 assessed as growth inhibition at 50 ug/ml measured at 5 days post-drug treatment; format: functional; settings: ATCC 58812, 120 h, read-out: GI; method in brief: as §1
Pyricularia grisea [10] = test: microbe, parasite or virus in culture; format: functional; settings: ATCC 64413, 120 h, read-out: GI; remark: listed apart in the source
Globisporangium ultimum [11] = test: Antifungal activity against logarithmic phase of Pythium ultimum ATCC 58812 assessed as growth inhibition at 100 ug/ml measured at 5 days post-drug treatment; format: functional; settings: ATCC 58812, 120 h, read-out: GI; method in brief: as §1
Botrytis cinerea [12] = test: Antifungal activity against logarithmic phase of Botryotinia fuckeliana ATCC 48339 assessed as growth inhibition at 50 ug/ml measured at 5 days post-drug treatment; format: functional; settings: ATCC 48339, 120 h, read-out: GI; method in brief: as §1

Cc1c(C(=O)O)c(C(=O)NC(C)(C)C)nn1-c1ccc(Cl)cc1
IC50 [1]: 950 µM | inhibition of growth at 10 µg/mL (Globisporangium ultimum [2]): 47.2% | IC50 (Globisporangium ultimum [3]): 38 µM | inhibition of growth at 50 µg/mL (Pyricularia grisea [4]): 31.5% | Ratio IC50 [5]: 25 | inhibition of growth at 100 µg/mL (Botrytis cinerea [6]): 49.9% | inhibition of growth at 10 µg/mL (Botrytis cinerea [7]): 45.6% | inhibition of growth at 10 µg/mL (Pyricularia grisea [8]): 20.9% | inhibition of growth at 50 µg/mL (Globisporangium ultimum [9]): 69.3% | inhibition of growth at 100 µg/mL (Pyricularia grisea [10]): 33.2% | inhibition of growth at 100 µg/mL (Globisporangium ultimum [11]): 69.3% | inhibition of growth at 50 µg/mL (Botrytis cinerea [12]): 49.3%
